Measured values taken from ChEMBL document CHEMBL4765256, “Structural features and functional activities of benzimidazoles as NOD2 antagonists” (Eur J Med Chem, 2020).
Active and inactive are the calls of the source. The rule behind the calls is not given here.

Tests used:
[1] = molecular target: T1, Nucleotide-binding oligomerization domain-containing protein 2 (Homo sapiens, UniProt Q9HC29); experiment: Antagonist activity at human NOD2 expressed in HEK293 cells assessed as reduction in MDP-induced NF-kappaB activation preincubated for 1 hr followed by MDP stimulation and measured after 18 hrs by SEAP reporter gene based spectrophotometric analysis; type: cell-based
T1 sequence (Q9HC29 whole entry, the tested form may be a part): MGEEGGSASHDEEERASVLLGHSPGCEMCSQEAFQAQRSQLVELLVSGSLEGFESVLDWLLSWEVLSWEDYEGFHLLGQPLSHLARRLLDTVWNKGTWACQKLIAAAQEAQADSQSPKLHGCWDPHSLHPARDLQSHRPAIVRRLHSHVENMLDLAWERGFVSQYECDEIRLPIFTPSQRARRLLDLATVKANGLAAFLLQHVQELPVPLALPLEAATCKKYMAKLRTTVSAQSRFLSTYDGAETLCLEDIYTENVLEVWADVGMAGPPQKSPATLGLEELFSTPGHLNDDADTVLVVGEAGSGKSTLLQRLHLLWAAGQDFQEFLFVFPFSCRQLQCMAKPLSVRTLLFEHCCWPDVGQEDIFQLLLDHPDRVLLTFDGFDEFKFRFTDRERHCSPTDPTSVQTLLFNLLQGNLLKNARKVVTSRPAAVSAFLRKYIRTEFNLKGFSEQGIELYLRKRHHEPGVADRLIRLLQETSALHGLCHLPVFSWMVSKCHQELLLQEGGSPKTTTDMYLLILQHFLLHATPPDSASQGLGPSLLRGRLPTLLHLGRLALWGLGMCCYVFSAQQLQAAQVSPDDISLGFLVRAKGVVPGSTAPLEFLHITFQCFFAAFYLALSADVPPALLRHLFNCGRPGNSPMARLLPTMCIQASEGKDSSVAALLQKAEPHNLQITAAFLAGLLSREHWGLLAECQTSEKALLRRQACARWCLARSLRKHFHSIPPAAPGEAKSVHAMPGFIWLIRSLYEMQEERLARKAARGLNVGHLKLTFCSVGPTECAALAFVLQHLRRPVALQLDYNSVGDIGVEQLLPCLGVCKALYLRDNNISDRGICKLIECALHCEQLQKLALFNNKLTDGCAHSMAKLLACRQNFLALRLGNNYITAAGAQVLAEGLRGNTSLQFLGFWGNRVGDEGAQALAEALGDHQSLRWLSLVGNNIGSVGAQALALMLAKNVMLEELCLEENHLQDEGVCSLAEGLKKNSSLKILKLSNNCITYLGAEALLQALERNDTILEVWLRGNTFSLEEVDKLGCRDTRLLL
How it was run: (§1)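 Dose–response in HEK-Blue NOD2 and NOD1 cells (5 × 10^5 cells/mL): 1 h pre-treatment with 0.3125–20 µM antagonist, then 2 µM MDP or 100 nM C12-iE-DAP respectively, 18 h incubation. SEAP absorbance read at 620 nm. IC50 fitted by non-linear regression. Duplicates, three biological replicates, DMSO ≤0.1%.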

[2] = molecular target: T2, Nucleotide-binding oligomerization domain-containing protein 1 (Homo sapiens, UniProt Q9Y239); experiment: Antagonist activity at human NOD1 expressed in HEK293 cells assessed as reduction in C12-iE-DAP-induced NF-kappaB activation preincubated for 1 hr followed by C12-iE-DAP stimulation and measured after 18 hrs by SEAP reporter gene based spectrophotometric analysis; type: cell-based
T2 sequence (Q9Y239 whole entry): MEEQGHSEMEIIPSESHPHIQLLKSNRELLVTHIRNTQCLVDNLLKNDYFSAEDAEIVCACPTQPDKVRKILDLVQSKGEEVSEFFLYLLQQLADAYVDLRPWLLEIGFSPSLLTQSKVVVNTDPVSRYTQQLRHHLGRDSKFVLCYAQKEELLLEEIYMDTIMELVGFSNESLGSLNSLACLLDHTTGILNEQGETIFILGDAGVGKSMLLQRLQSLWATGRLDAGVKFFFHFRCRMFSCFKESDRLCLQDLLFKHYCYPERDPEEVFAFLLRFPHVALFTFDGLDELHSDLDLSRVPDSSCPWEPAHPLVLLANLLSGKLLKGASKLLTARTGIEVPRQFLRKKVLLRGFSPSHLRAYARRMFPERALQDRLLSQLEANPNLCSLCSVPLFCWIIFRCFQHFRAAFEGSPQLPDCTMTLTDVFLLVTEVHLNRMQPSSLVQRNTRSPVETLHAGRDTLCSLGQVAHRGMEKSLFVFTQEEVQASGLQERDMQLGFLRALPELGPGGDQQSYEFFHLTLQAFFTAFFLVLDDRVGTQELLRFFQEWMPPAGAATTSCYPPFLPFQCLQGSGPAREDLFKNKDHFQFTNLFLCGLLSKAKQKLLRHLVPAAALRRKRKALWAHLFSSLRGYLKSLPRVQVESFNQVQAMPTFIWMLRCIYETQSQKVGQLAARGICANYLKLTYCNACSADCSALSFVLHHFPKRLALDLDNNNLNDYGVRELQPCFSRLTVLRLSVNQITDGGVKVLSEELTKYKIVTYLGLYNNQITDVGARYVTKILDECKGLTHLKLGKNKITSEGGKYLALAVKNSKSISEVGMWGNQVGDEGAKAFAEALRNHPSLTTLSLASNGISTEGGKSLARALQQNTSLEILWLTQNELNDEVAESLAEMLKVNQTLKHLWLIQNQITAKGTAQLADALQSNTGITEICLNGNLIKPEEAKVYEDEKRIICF

HEK293 [3] = experiment: Cytotoxicity against human HEK293 cells expressing human NOD2 assessed as reduction in metabolic activity at 20 uM incubated for 18 hrs by MTS assay; type: ADME, cell-based; conditions: hek293, 18 h
How it was run: (§2)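 HEK-Blue NOD1 or NOD2 cells seeded at 1 × 10^4 cells/well in triplicate. Treated 18 h with 20 µM compound or 0.1% DMSO vehicle. Metabolic activity read by MTS (CellTiter 96 AQueous One) and expressed relative to vehicle control. Mean ± SD of three biological replicates.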

HEK293 [4] = experiment: Cytotoxicity against human HEK293 cells expressing human NOD1 assessed as reduction in metabolic activity at 20 uM incubated for 18 hrs by MTS assay; type: ADME, cell-based; conditions: hek293, 18 h; how it was run: as §2
[5] = molecular target: T1, Nucleotide-binding oligomerization domain-containing protein 2; experiment: Antagonist activity at human NOD2 expressed in HEK293 cells assessed as reduction in MDP-induced NF-kappaB activation at 10 uM preincubated for 1 hr followed by MDP stimulation and measured after 18 hrs by SEAP reporter gene based spectrophotometric analysis; type: cell-based; conditions: time 19.0 hrs
How it was run: (§3)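 HEK-Blue NOD1 or NOD2 reporter cells (5 × 10^5 cells/mL, passages 7–12) pre-treated 1 h with 10 µM compound. Then 100 nM C12-iE-DAP (NOD1) or 2 µM MDP (NOD2) for 18 h at 37 °C, 5% CO2. Secreted SEAP read at 620 nm. DMSO ≤0.1% vehicle control. Duplicates, three biological replicates.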

[6] = molecular target: T3, Nucleotide-binding oligomerization domain-containing protein 1 (Homo sapiens) (UniProt Q9Y239); experiment: Antagonist activity at human NOD1 expressed in HEK293 cells assessed as reduction in C12-iE-DAP-induced NF-kappaB activation at 10 uM preincubated for 1 hr followed by C12-iE-DAP stimulation and measured after 18 hrs by SEAP reporter gene based spectrophotometric analysis; type: cell-based; conditions: time 19.0 hrs; how it was run: as §3
T3 sequence (whole entry): T2 sequence (Q9Y239 whole entry)

[7] = molecular target: T3, Nucleotide-binding oligomerization domain-containing protein 1 (Homo sapiens); experiment: Antagonist activity at NOD1 in human THP-1 cells assessed as reduction in C12-iE-DAP-induced IL-8 secretion at 20 uM preincubated for 1 hr followed by C12-iE-DAP stimulation and measured after 20 hrs by ELISA; type: cell-based; conditions: filed as antagonist, time 21.0 hrs
How it was run: (§4)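 THP-1 cells at 10^6 cells/mL in 24-well cultures, passages 3–12. Pre-treated 1 h with 20 µM compound, then 10 µM MDP (NOD2) or 10 µM C12-iE-DAP (NOD1) added, 20 h at 37 °C, 5% CO2. Triplicate wells, DMSO ≤0.2% as vehicle control. Supernatant IL-8 by sandwich ELISA, detection limit 15.6 pg/mL. Mean ± SD of duplicates from three independent experiments, Dunnett test.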

THP-1 [8] = experiment: Antagonist activity at NOD1/TLR4 in human THP-1 cells assessed as reduction in C12-iE-DAP/LPS-induced TNF-alpha secretion at 20 uM preincubated for 1 hr followed by C12-iE-DAP/LPS stimulation and measured after 20 hrs by ELISA; type: cell-based; conditions: time 21.0 hrs
How it was run: (§5)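 Synergy setting in THP-1 cells: 1 h pre-treatment with 20 µM compound, then 10 µM MDP or C12-iE-DAP plus 1 ng/mL E. coli O127:B8 LPS for 20 h. Supernatant TNF-α by sandwich ELISA, detection limit 4 pg/mL. DMSO vehicle ≤0.2%. Duplicates from three independent experiments, mean ± SD, Dunnett test against agonist+LPS-treated cells.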

THP-1 [9] = experiment: Antagonist activity at NOD in human THP-1 cells assessed as increase in TNF-alpha secretion at 20 uM; type: cell-based
How it was run: (§6)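 THP-1 cells at 10^6 cells/mL in RPMI 1640 with 10% heat-inactivated FCS, passages 3–12, exposed to 20 µM compound alone (no NOD agonist). IL-8 and TNF-α in cell-free supernatants measured by sandwich ELISA, reported in pg/mL. Detection limits were 15.6 pg/mL for IL-8 and 4 pg/mL for TNF-α. DMSO vehicle control, not above 0.2% final.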

THP-1 [10] = experiment: Antagonist activity at NOD2/TLR4 in human THP-1 cells assessed as reduction in MDP/LPS-induced TNF-alpha secretion at 20 uM preincubated for 1 hr followed by MDP/LPS stimulation and measured after 20 hrs by ELISA; type: cell-based; conditions: filed as antagonist, time 21.0 hrs; how it was run: as §5
[11] = molecular target: T1, Nucleotide-binding oligomerization domain-containing protein 2; experiment: Antagonist activity at NOD2 in human THP-1 cells assessed as reduction in MDP-induced IL-8 secretion at 20 uM preincubated for 1 hr followed by MDP stimulation and measured after 20 hrs by ELISA; type: cell-based; conditions: filed as antagonist, time 21.0 hrs; how it was run: as §4
THP-1 [12] = experiment: Antagonist activity at NOD in human THP-1 cells assessed as increase in IL-8 secretion at 20 uM; type: cell-based; how it was run: as §6
THP-1 [13] = experiment: Cytotoxicity against human THP-1 cells assessed as […] dehydrogenase leakage at 20 uM incubated for 18 hrs; type: cell-based; conditions: thp-1, 18 h
How it was run: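 THP-1 cells treated 18 h with compound at up to 20 µM. Lactate dehydrogenase released into cell-free supernatant measured with a colorimetric kit, results given as OD.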

Homo sapiens = species: Homo sapiens; experiment: Selectivity index, ratio of IC50 for antagonist activity at human NOD1 expressed in HEK293 cells assessed as reduction in […] induced NF-kappaB activation preincubated for 1 hr followed by C12-iE-DAP stimulation and measured after 18 hrs by SEAP reporter gene based spectrophotometric analysis to IC50 for antagonist activity at human NOD2 cells expressed in HEK293 cells assessed as reduction in MDP induced NF-kappaB activation preincubated for 1 hr followed by […] stimulation and measured after 18 hrs by SEAP reporter gene based spectrophotometric analysis; type: cell-based; how it was run: as §1

| Activity [5] | Activity [6] | Structure (SMILES) | IC50 ([1]; read-out: IC50) [µM] | IC50 [2] [µM] | Activity (HEK293 [3]) | Activity (HEK293 [4]) | Activity ([5]; filed as antagonist) | Activity ([6]; filed as antagonist) | further results |
| --- | --- | --- | --- | --- | --- | --- | --- | --- | --- |
|  |  | CN(CCCc1nc2ccccc2n1CC(=O)Nc1ccc2c(c1)CCC2)S(=O)(=O)c1ccccc1 | 5.08 | 1.66 | Non-Toxic | Non-Toxic |  |  |  |
|  |  | O=C(Cn1c(CCCNS(=O)(=O)c2ccccc2)nc2ccccc21)Nc1ccc2c(c1)CCC2 | 5.12 | 9.25 | Non-Toxic | Non-Toxic |  |  |  |
| inactive | inactive | O=C(Cn1c(CCNC(=O)c2ccncc2)nc2ccccc21)Nc1ccc2c(c1)CCC2 |  |  | Non-Toxic | Non-Toxic |  |  |  |
|  |  | CN(C)c1cccc2c(S(=O)(=O)N(C)CCc3nc4ccccc4n3CC(=O)Nc3ccc4c(c3)CCC4)cccc12 | > 20 | 3.08 | Non-Toxic | Non-Toxic |  |  |  |
| inactive | inactive | Cl.O=C(Cn1c(CCNC(=O)C2CCNCC2)nc2ccccc21)Nc1ccc2c(c1)CCC2 |  |  | Non-Toxic | Non-Toxic |  |  |  |
|  |  | O=C(Cn1c(CCNCc2ccccc2)nc2ccccc21)Nc1ccc2c(c1)CCC2 | 4.76 | 30.7 | Toxic | Toxic | Active | Active |  |
|  |  | O=C(Cn1c(CCNS(=O)(=O)c2cccnc2)nc2ccccc21)Nc1ccc2c(c1)CCC2 | 16.4 | 32 | Non-Toxic | Non-Toxic | Active | Active |  |
| inactive | inactive | O=C(Cn1c(CCNC(=O)c2cccnc2)nc2ccccc21)Nc1ccc2c(c1)CCC2 |  |  | Non-Toxic | Non-Toxic |  |  | IC50 ([1]; hek293): Not Active |
|  |  | Cc1ccc(S(=O)(=O)n2c(N)nc3ccccc32)cc1 |  |  | Non-Toxic | Non-Toxic |  | Active | Activity [7]: Active; Activity (THP-1 [8]; filed as antagonist): Active |
|  |  | CN(C)c1cccc2c(S(=O)(=O)NCCc3nc4ccccc4n3CC(=O)Nc3ccc4c(c3)CCC4)cccc12 | 6.2 | 2.68 | Non-Toxic | Non-Toxic | Active | Active | Activity (THP-1 [9]): inactive; Activity (THP-1 [10]): Active; Activity [11]: Active; Activity (THP-1 [12]): inactive; Activity [7]: Active; Activity (THP-1 [13]): Non-Toxic; Activity (THP-1 [8]): inactive |
|  |  | O=C(Cn1c(CCCNC(=O)c2ccccc2)nc2ccccc21)Nc1ccc2c(c1)CCC2 | 5.7 | 17.7 | Non-Toxic | Non-Toxic | Active | Active | Activity (THP-1 [9]): inactive; Activity (THP-1 [10]): Active; Activity [11]: Active; Activity (THP-1 [12]): inactive; Activity [7]: Active; Activity (THP-1 [13]): Non-Toxic; Activity (THP-1 [8]): inactive |
| inactive | inactive | O=C(Cn1c(CNC(=O)c2ccccc2)nc2ccccc21)Nc1ccc2c(c1)CCC2 |  |  | Non-Toxic | Non-Toxic |  |  |  |
|  |  | CC(C)(C)OC(=O)N1CCC(C(=O)NCCc2nc3ccccc3n2CC(=O)Nc2ccc3c(c2)CCC3)CC1 | 10.6 | 13.3 | Non-Toxic | Non-Toxic | Active | Active |  |
|  |  | O=C(CCc1nc2ccccc2n1CC(=O)Nc1ccc2c(c1)CCC2)Nc1ccccc1 | 8.8 | 12.4 | Non-Toxic | Non-Toxic | Active | Active |  |
|  |  | CN(CCc1nc2ccccc2n1CC(=O)Nc1ccc2c(c1)CCC2)S(=O)(=O)c1ccccc1 | 0.63 | 2.56 | Non-Toxic | Non-Toxic |  |  |  |
|  |  | O=C(Cn1c(CCNC(=O)c2ccccc2)nc2ccccc21)Nc1ccc2c(c1)CCC2 | 6.2 | 27.6 | Non-Toxic | Non-Toxic | Active | Active | Activity [11]: Active; Ratio IC50 (Homo sapiens): 4.5 |

| Structure (SMILES) | Activity [5] | Activity [6] | IC50 ([1]; read-out: IC50) [µM] | IC50 [2] [µM] | Activity (HEK293 [3]) | Activity (HEK293 [4]) | Activity ([5]; filed as antagonist) | Activity ([6]; filed as antagonist) | further results |
| --- | --- | --- | --- | --- | --- | --- | --- | --- | --- |
| O=C(Cn1c(CCNCc2ccncc2)nc2ccccc21)Nc1ccc2c(c1)CCC2 | inactive | inactive | 22.9 | 27.8 | Non-Toxic | Non-Toxic |  |  |  |
| O=C(Cc1ccncc1)NCCc1nc2ccccc2n1CC(=O)Nc1ccc2c(c1)CCC2 | inactive | inactive | 25.9 | 42.3 | Non-Toxic | Non-Toxic |  |  |  |
